Here are results for one compound from ChEMBL document CHEMBL3352511, “Pyrrole-3-carboxamides as potent and selective JAK2 inhibitors” (Bioorg Med Chem, 2014).

≈ marks a conversion by molar mass, not a printed value. Calls of active or inactive are those of the source. The calls are words filed in the database; no cut-off is given here.

Data set [1] can be described thus: Solubility of the compound in buffer at pH7. Format: physicochemical. The conditions noted are these: pH 7.
The nature of data set [2]: Clearance in Balb nu/nu mouse at 10 mg/kg, iv. Also on record: dose 10 mg/kg, route intravenous. The conditions noted are these: in vivo. The format is ADME, organism-based. In short, it runs like this: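 Overnight-fasted male Nu/Nu mice, single intravenous dose in 10% Tween 80 in 5% dextrose, three mice. Saphenous vein blood taken at predose, 0.083, 0.5, 1, 6 and 24 h. Plasma obtained by centrifugation at 10,000g, 3 min, 4 °C, stored at -80 °C, then analysed by LC/MS/MS.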

The target in data set [3] is Dual specificity protein kinase CLK2 (Homo sapiens) (UniProt P49760). Briefly: Inhibition of human CLK2 at 0.1 uM. The method, boiled down:
(§1)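 KINOMEscan active-site-directed competition binding panel of 442 human kinases, compound tested at 0.1 µM. Primary screen results expressed as % Ctrl, where lower values mean stronger binding.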

Data set [4] concerns the target Dual specificity tyrosine-phosphorylation-regulated kinase 1A (Homo sapiens) (UniProt Q13627). The experiment in a line: Inhibition of human DYRK1A at 0.1 uM. In short, it runs like this:
as §1

In data set [5] the target is T1, Serine/threonine-protein kinase TAO1 (Homo sapiens) (UniProt Q7L7X3).
T1 sequence (whole entry): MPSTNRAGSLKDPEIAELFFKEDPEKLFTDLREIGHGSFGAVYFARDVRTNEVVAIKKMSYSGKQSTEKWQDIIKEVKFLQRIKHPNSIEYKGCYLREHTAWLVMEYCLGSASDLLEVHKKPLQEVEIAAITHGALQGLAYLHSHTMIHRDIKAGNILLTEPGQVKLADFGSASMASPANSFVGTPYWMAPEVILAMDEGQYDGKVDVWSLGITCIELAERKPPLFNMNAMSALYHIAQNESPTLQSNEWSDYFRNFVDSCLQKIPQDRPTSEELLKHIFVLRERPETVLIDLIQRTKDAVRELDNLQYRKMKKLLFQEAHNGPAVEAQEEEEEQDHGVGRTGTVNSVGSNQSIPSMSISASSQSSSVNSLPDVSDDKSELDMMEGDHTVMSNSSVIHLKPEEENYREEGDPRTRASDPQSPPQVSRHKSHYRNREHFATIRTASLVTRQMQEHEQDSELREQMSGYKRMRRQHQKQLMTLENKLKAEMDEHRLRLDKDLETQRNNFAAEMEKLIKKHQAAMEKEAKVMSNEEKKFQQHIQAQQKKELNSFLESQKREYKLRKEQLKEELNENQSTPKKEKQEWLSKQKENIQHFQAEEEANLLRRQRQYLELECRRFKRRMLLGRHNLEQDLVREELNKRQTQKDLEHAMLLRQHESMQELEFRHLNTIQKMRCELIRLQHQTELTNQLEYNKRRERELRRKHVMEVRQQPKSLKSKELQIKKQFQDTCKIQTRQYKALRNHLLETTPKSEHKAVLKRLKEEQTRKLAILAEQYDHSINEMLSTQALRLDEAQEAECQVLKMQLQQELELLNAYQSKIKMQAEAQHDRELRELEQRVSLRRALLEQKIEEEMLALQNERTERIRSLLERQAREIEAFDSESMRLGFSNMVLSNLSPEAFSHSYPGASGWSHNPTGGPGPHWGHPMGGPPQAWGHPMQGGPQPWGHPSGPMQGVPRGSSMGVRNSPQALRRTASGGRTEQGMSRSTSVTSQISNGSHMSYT
The experiment in a line: Inhibition of human TAOK1 at 0.1 uM. In short, it runs like this:
as §1

For the next data set, the system named is Mus musculus. The experiment in a line: Toxicity in human SET2 cells xenografted SCID mouse assessed as reversible body weight loss at 15 mg/kg, po bid for 10 consecutive days. The format is organism-based. Also on record: dose 15 mg/kg, route oral. The conditions noted are these: in vivo. The method, boiled down:
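SET-2 xenografts (10^7 cells s.c.) in irradiated female SCID mice, seven per study, dosed orally from 100-200 mm³ tumours, with 0.5% methocel vehicle controls. Body weight loss recorded at end of treatment.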

A short description of data set [6]: Antitumor activity against human SET2 cells xenografted in SCID mouse assessed as tumor growth inhibition at 50 mg/kg, po bid administered as 5 days on 5 days off for 3 cycles. The format is functional. The note with it: SET-2, 120 h, read-out: TGI. In short, it runs like this:
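Female SCID mice, 5–6 weeks old, given 200 Rads whole-body gamma irradiation, then inoculated s.c. with 10^7 SET-2 cells. Dosing by mouth started at 100-200 mm³ tumours; controls received vehicle (0.5% methocel). Seven animals per study.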

Data set [7] concerns SET-2. The experiment in a line: Inhibition of STAT5 phosphorylation in human SET2 cells xenografted in SCID mouse assessed as tumor growth inhibition at 50 mg/kg, po as single dose measured up to 12 hrs post treatment. Format: functional, organism-based. Also on record: dose 50 mg/kg. In short, it runs like this: (§2)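 SET-2 s.c. xenografts in irradiated female SCID mice were given one oral dose. Tumours were collected at several post-treatment times, 3 animals per time. Tumour lysates were western blotted for P-STAT5 and P-STAT3, with GAPDH as loading control.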

Data set [8] has as its system SET-2. Briefly: Inhibition of STAT5 phosphorylation in human SET2 cells xenografted in SCID mouse assessed as tumor growth inhibition at 30 mg/kg, po as single dose measured at 1 to 3 hrs post treatment. Format: functional, organism-based. Also on record: dose 30 mg/kg. The method, boiled down: as §2
Data set [9] concerns SET-2. Briefly: Inhibition of STAT3 phosphorylation in human SET2 cells xenografted in SCID mouse assessed as tumor growth inhibition at 30 mg/kg, po as single dose measured at 1 to 3 hrs post treatment. The format is functional, organism-based. Also on record: dose 30 mg/kg. In short, it runs like this:
as §2

Chain of Dual specificity protein kinase CLK2 (Homo sapiens) (P49760 whole entry, looked up): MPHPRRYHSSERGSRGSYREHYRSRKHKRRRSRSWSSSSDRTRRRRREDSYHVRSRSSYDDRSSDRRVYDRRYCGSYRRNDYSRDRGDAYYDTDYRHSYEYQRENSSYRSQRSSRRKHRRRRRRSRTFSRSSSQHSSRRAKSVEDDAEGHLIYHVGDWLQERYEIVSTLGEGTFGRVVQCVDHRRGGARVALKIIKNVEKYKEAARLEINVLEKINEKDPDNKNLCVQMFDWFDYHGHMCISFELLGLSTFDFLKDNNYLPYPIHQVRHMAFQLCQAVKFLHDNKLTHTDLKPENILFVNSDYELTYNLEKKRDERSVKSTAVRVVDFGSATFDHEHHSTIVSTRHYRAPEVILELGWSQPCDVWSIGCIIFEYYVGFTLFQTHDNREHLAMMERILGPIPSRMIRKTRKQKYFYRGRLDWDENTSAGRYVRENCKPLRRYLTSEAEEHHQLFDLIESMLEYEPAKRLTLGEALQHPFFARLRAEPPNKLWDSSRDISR

`NC(=O)c1cc(-c2ccnc(N)n2)[nH]c1-c1cc(C(F)(F)F)ccc1Cl` showed a solubility in data set [1] of 159 µM (≈ 60.7 µg/mL). This compound gave a clearance in data set [2] of 16.2 mL/min/kg. Moreover, the inhibition in [3], in data set [4] and in data set [5] was 1% throughout. Moreover, the Activity in the data set with Mus musculus is given as 2%. In addition, the inhibition in vivo at 50 mg/kg in data set [6] turned out to be 95%. Also, the inhibition entry in the data set on SET-2 [7], with SET-2 [8] and with SET-2 [9] was “Active” throughout.
